Measurements published in ChEMBL document CHEMBL4024748, “Development of Potent Type I Protein Arginine Methyltransferase (PRMT) Inhibitors of Leukemia Cell Proliferation” (J Med Chem, 2017).
Calls of active or inactive are those of the source. The calls are words filed in the database; no cut-off is given here.

What was measured:
[1] = Cytotoxicity against human RCTEC cells assessed as decrease in cell viability at 6.25 to 25 uM after 96 hrs by Cell-Titer Glo assay; assay type: cell-based
Summary of the method: (§1)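 Normal HUV-EC-C, MRC-5 and RCTEC cells at 37°C, 5% CO2, given compound or DMSO control for 96 h. Viability by CellTiter-Glo luminescence after 2 min shaking and 10 min at room temperature. Triplicate wells, normalised to control cells.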

[2] = target: Histone-lysine N-methyltransferase EZH2 (Homo sapiens) (UniProt Q15910); test: Inhibition of EZH2 (unknown origin) at 50 uM incubated for 15 mins followed by substrate addition measured after 60 mins by radioisotope assay
Sequence of Histone-lysine N-methyltransferase EZH2 (Homo sapiens) (Q15910 whole entry, looked up): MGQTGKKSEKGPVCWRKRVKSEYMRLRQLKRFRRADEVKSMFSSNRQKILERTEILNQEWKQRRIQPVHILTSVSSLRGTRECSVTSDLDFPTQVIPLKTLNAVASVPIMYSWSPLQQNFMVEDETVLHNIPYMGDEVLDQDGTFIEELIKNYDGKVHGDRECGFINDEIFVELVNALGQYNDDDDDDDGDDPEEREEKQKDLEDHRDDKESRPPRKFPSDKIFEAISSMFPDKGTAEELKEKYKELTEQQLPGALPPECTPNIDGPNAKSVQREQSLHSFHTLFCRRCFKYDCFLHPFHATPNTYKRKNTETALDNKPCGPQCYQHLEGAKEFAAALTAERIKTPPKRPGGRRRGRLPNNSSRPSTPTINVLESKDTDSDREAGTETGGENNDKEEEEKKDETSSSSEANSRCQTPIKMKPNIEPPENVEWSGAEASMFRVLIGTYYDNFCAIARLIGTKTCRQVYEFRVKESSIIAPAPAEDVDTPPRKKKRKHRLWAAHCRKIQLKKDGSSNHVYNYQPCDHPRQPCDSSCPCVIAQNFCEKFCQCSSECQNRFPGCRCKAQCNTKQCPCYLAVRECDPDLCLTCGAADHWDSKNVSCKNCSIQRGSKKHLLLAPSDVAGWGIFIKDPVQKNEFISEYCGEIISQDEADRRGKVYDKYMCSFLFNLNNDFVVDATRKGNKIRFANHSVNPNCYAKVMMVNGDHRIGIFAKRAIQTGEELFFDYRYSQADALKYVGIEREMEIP

[3] = target: Histone-lysine N-methyltransferase 2A (Homo sapiens) (UniProt Q03164); test: Inhibition of MLL1 (unknown origin) at 50 uM incubated for 15 mins followed by substrate addition measured after 60 mins by AlphaLisa method
Summary of the method: (§2)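 AlphaLISA. Enzyme and substrate in 1x assay buffer, compound at 1% DMSO final. Enzyme preincubated with compound 15 min at room temperature, then substrate added. Reaction 60 min at room temperature, then bead mix added and incubated 60 min under subdued light before signal read.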

[4] = target: Histone-lysine N-methyltransferase SUV39H1 (Homo sapiens) (UniProt O43463); test: Inhibition of SUV39H1 (unknown origin) at 100 uM incubated for 15 mins followed by substrate addition measured after 60 mins by AlphaLisa method
Summary of the method: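 SUV39H1 AlphaLISA at 50 and 100 µM compound, 1% DMSO final. Enzyme preincubated 15 min at room temperature, substrate reaction 60 min at RT. Bead mix then added for 60 min at RT in subdued light before signal collection.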

KMS-11 = test: Cytotoxicity against human KMS11 cells assessed as decrease in cell viability after 96 hrs by Cell-Titer Glo assay; assay type: functional, cell-based
Summary of the method: (§3)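 Cells kept at 37°C, 5% CO2, exposed to compound or DMSO control for 96 h. Viability read by CellTiter-Glo luminescence after 2 min shaking to lyse and 10 min at room temperature. Triplicate wells, normalised to control cells. For long-term growth, log-phase seeding densities; cells counted and replated to the starting density with fresh compound on days 4 and 8.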

[5] = target: Histone-lysine N-methyltransferase EHMT2 (Homo sapiens) (UniProt Q96KQ7); test: Inhibition of G9a (unknown origin) at 100 uM incubated for 15 mins followed by substrate addition measured after 60 mins by AlphaLisa method; summary of the method: as §2
[6] = target: DNMT3A2/3L complex (Homo sapiens) (UniProt Q9Y6K1+Q9UJW3); test: Inhibition of DNMT3A/3L (unknown origin) at 50 uM incubated for 15 mins followed by substrate addition measured after 60 mins by radioisotope assay; assay type: protein-complex assay
Sequence of DNMT3A2/3L complex (Homo sapiens) (Q9UJW3 whole entry, looked up): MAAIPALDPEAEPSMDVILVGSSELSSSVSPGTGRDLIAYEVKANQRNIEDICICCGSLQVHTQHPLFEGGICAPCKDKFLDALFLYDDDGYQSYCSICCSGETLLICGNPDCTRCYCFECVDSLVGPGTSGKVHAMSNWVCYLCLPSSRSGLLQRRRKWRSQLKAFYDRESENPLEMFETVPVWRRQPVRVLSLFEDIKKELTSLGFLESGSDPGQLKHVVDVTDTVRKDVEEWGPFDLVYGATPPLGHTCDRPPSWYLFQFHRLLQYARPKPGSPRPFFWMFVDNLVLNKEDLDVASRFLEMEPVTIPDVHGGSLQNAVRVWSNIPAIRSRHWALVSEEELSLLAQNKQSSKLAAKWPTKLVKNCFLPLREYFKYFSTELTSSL
Sequence of DNMT3A2/3L complex (Homo sapiens) (Q9Y6K1 whole entry, looked up): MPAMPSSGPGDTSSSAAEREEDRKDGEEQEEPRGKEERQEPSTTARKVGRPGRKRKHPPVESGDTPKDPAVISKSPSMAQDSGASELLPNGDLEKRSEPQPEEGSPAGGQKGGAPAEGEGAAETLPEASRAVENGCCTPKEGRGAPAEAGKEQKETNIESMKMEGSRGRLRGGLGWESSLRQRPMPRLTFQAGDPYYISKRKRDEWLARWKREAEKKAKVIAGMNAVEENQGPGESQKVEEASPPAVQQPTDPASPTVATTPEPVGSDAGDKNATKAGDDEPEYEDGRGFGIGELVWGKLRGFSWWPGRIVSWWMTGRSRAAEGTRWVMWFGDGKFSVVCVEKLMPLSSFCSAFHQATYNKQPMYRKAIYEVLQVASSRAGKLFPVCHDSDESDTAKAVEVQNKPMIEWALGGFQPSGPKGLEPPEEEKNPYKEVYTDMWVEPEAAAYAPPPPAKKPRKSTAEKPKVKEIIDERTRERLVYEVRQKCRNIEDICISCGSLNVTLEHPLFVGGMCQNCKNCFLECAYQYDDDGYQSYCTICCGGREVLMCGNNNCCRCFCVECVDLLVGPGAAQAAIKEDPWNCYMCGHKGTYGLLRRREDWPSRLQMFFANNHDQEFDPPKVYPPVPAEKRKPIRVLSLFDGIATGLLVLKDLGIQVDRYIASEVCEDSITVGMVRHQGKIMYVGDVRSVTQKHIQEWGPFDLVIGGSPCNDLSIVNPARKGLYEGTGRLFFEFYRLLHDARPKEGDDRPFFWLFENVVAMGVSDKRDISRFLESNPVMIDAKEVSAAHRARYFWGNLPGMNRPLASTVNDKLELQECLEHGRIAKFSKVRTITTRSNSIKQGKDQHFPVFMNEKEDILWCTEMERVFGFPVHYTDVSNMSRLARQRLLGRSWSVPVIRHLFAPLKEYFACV

MV4-11 [7] = test: Cytotoxicity against human MV4-11 cells assessed as decrease in cell viability at 6.25 to 12.5 uM after 96 hrs by Cell-Titer Glo assay; assay type: functional, cell-based; summary of the method: as §3
[8] = target: DNA (cytosine-5)-methyltransferase 1 (Homo sapiens) (UniProt P26358); test: Inhibition of DNMT1 (unknown origin) at 50 uM incubated for 15 mins followed by substrate addition measured after 60 mins by radioisotope assay
Sequence of DNA (cytosine-5)-methyltransferase 1 (Homo sapiens) (P26358 whole entry): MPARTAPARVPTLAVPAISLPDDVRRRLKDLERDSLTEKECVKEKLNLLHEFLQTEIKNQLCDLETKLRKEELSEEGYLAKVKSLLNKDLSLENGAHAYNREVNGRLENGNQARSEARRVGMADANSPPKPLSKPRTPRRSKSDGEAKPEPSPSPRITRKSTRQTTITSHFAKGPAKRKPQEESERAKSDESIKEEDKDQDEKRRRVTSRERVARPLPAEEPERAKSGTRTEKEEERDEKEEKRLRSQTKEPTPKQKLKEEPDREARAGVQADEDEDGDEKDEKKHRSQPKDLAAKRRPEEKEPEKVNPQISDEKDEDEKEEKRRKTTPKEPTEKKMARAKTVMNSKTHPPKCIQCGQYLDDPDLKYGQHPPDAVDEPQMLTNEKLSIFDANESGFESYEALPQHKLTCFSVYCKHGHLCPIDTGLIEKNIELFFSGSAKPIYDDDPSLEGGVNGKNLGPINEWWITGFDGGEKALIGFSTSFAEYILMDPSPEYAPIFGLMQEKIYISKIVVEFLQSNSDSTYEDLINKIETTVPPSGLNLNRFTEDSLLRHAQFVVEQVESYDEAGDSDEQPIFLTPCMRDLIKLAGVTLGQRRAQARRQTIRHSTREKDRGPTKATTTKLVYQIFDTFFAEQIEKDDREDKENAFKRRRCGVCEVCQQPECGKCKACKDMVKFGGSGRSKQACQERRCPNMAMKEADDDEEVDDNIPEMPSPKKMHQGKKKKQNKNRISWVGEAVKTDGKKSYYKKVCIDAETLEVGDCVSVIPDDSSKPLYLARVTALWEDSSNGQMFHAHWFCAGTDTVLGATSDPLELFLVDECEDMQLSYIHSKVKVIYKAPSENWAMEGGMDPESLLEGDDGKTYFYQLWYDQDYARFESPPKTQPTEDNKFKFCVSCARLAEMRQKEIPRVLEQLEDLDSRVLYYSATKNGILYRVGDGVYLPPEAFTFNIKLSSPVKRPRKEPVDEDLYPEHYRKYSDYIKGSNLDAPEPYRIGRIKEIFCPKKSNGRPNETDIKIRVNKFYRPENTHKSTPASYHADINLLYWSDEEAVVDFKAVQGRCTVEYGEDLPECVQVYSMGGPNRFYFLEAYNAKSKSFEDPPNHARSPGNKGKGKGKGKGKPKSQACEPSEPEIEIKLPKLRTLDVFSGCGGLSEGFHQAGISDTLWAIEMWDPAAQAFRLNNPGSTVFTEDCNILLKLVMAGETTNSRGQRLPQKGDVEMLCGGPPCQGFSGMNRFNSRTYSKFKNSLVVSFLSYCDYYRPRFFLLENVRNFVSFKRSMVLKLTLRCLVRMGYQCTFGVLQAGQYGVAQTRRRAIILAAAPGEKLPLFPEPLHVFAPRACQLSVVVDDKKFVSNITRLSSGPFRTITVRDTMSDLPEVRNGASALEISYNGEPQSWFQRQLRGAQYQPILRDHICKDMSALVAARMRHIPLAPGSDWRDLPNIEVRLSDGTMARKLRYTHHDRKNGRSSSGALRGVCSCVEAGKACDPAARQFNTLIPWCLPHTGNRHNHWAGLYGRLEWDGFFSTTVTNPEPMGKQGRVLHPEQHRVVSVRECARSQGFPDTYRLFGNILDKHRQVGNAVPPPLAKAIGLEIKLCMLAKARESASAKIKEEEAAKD

[9] = target: Protein arginine N-methyltransferase 1 (Homo sapiens) (UniProt Q99873); test: Inhibition of PRMT1 in human MV411 cells assessed as increase in SDMA levels after 48 hrs by Western blot analysis; assay type: cell-based
Sequence of Protein arginine N-methyltransferase 1 (Homo sapiens) (Q99873 whole entry, looked up): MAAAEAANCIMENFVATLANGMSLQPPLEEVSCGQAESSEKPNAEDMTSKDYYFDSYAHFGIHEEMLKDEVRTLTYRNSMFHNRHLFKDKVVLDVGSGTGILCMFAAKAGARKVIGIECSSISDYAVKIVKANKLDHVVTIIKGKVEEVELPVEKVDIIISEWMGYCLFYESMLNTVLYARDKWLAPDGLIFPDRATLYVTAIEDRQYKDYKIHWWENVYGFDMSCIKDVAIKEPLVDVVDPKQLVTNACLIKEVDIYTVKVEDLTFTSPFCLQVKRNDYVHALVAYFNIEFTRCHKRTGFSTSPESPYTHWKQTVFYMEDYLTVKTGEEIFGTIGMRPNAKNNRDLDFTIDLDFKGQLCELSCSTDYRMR
Summary of the method: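 MV4-11 cells treated with compound for 48 h. ADMA, SDMA and H4R3me2a read by western blot. Blots blocked in 5% nonfat milk in PBST, primary antibodies overnight at 4°C, HRP anti-rabbit secondary at 1:10000 for 1 h.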

[10] = target: Protein arginine N-methyltransferase 8 (Homo sapiens, UniProt Q9NR22); test: Inhibition of PRMT8 (unknown origin) incubated for 15 mins followed by substrate addition measured after 60 mins by AlphaLisa method
Sequence of Protein arginine N-methyltransferase 8 (Q9NR22 whole entry): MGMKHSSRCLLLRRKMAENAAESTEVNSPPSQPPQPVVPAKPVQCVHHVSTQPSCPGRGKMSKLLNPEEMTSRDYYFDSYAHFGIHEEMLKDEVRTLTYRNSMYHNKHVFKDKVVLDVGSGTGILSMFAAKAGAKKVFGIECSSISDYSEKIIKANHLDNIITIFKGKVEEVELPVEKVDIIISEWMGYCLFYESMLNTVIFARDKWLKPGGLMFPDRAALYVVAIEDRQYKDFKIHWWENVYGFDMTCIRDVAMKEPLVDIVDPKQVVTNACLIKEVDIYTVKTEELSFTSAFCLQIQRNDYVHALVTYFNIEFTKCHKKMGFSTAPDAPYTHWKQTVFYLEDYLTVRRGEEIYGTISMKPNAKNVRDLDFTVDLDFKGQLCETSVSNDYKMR
Summary of the method: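 AlphaLISA IC50 run. Compound dispensed to 1% DMSO final, enzyme in 1x assay buffer preincubated 15 min at room temperature. Substrate added and reacted 60 min at RT, then AlphaLISA bead mix added for 60 min at RT in subdued light. IC50 taken from the dose-response fit.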

[11] = target: Histone-lysine N-methyltransferase PRDM9 (Homo sapiens) (UniProt Q9NQV7); test: Inhibition of PRDM9 (unknown origin) at 100 uM incubated for 15 mins followed by substrate addition measured after 60 mins by AlphaLisa method; summary of the method: as §2
MV4-11 [12] = test: Downregulation of HOXA9 mRNA levels in human MV4-11 cells by qRT-PCR analysis; assay type: functional, cell-based
Summary of the method: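 MV4-11 cells treated with compound. mRNA measured by SYBR Green qRT-PCR with B2M as internal control. Fold change from ΔΔCt. Samples run in triplicate, mean ± SD.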

MRC5 = test: Cytotoxicity against human MRC5 cells assessed as decrease in cell viability at 6.25 to 25 uM after 96 hrs by Cell-Titer Glo assay; assay type: cell-based; conditions: mrc5, 96 h; summary of the method: as §1
MV4-11 [13] = test: Cell cycle arrest in human MV4-11 cells assessed as accumulation at G1 phase after 72 hrs by propidium iodide staining-based flow cytometry; assay type: functional
Summary of the method: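 MV4-11 cells in 6-well plates with compound or DMSO control, harvested at 72 h. Fixed overnight in 70% ethanol at 4°C, washed with PBS, stained 30 min at room temperature with propidium iodide/RNase buffer, analysed by flow cytometry. Mean ± SD of three replicates.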

[14] = target: Protein arginine N-methyltransferase 1 (Rattus norvegicus) (UniProt Q63009); test: Uncompetitive inhibition of rat His-tagged PRMT1 (11 to 353 residues) expressed in Escherichia coli BL21(DE3) using biotinylated H4 peptide (1 to 21 residues) as substrate in presence of varying concentrations of [3H]SAM
Summary of the method: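 Kinetic mode-of-action study using the radiolabel method with His6-rPRMT1(11–353). IC50 measured at varied peptide substrate or varied SAM concentrations, with the other component fixed. 15 min enzyme–compound preincubation, then 60 min reaction at RT with [3H]-SAM, Flashplate capture and Microbeta counting.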

MV4-11 [15] = test: Antiproliferative activity against human MV4-11 cells assessed as decrease in cell viability measured at day 8 by Cell-Titer Glo assay; assay type: functional, cell-based; conditions: MV4-11, 192 h; summary of the method: as §3
[16] = target: Histone-lysine N-methyltransferase EZH2 (Homo sapiens) (UniProt Q15910); test: Inhibition of EZH2 (unknown origin) at 100 uM incubated for 15 mins followed by substrate addition measured after 60 mins by radioisotope assay
THP-1 = test: Cytotoxicity against human THP1 cells assessed as decrease in cell viability after 96 hrs by Cell-Titer Glo assay; assay type: functional, cell-based; summary of the method: as §3
[17] = target: Histone-arginine methyltransferase CARM1 (Homo sapiens, UniProt Q86X55); test: Inhibition of PRMT4 (unknown origin) incubated for 15 mins followed by substrate addition measured after 60 mins by AlphaLisa method
Sequence of Histone-arginine methyltransferase CARM1 (Q86X55 whole entry): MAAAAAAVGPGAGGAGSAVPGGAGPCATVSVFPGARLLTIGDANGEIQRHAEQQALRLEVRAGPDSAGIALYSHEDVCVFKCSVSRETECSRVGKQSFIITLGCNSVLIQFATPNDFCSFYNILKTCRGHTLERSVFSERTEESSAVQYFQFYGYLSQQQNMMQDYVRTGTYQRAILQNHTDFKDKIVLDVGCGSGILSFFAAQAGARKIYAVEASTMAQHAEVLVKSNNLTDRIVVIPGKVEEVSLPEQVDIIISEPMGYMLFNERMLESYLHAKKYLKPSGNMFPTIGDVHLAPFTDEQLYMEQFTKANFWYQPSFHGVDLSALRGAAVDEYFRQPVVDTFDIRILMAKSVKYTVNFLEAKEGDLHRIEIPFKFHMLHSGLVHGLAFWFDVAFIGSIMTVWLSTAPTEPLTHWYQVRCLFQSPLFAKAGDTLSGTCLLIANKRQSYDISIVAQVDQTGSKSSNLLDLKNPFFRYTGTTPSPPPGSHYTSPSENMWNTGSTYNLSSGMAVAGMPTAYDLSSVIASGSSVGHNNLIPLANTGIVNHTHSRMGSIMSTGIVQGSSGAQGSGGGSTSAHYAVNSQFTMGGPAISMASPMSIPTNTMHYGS
Summary of the method: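 Enzyme preincubated with compound for 15 min at room temperature in 1x assay buffer (final DMSO 1%), then substrate added. The reaction ran for 60 min at room temperature. AlphaLISA bead mix was then added and incubated for 60 min at room temperature in subdued light. The luminescent signal was read and IC50 derived by curve fitting.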

MV4-11 [18] = test: Antiproliferative activity against human MV4-11 cells assessed as decrease in cell viability measured at day 12 by Cell-Titer Glo assay; assay type: functional, cell-based; conditions: MV4-11, 288 h; summary of the method: as §3

In the case of `CN(CCN)Cc1ccccc1Sc1ccccc1Cl`, the Activity [1] is reported as “Non-Toxic”, the inhibition [2] is reported as “Active” and the inhibition [3] is reported as “Active”. For the same compound, the inhibition [4] was “Active”, the Activity (KMS-11) was “Dose-dependent effect” and the inhibition [5] was “Active”. For the same compound, the inhibition [6] was “Active”, the Activity (MV4-11 [7]) was “Active” and the inhibition [8] was “Active”. The inhibition [9] was “Dose-dependent effect”, the IC50 [10] was 0.0011 µM and the inhibition [11] was “Active”. For the same compound, the Activity (MV4-11 [12]) was “Dose-dependent effect”, the Activity (MRC5) was “Non-Toxic” and the Activity (MV4-11 [13]) was “Dose-dependent effect”. For the same compound, the inhibition [14] was “Active”, the IC50 (MV4-11 [15]) was 3.21 µM and the inhibition [16] was “Active”. The Activity (THP-1) was “Dose-dependent effect”, the IC50 [17] was 0.063 µM and the IC50 (MV4-11 [18]) was 0.81 µM.
